Laboratory results published in PMC6099444 (Journal of Clinical Pharmacology, 2018).
“Also recorded” adds a separate entry of the source.

Key:
Type in all cases: in vivo, human
[1] = Plasma pharmacokinetics, phase 1b multiple-dose drug-drug interaction study; conditions: for plasma exposure on coadministration, result in words: verinurad: with allopurinol 300 mg, colchicine: with verinurad 10 mg
How it was run: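 Adult males with gout were randomized 1:1 to two sequences. They took a once-daily oral xanthine oxidase inhibitor 300 mg or urate reabsorption inhibitor 10 mg alone (days 1–7), both (days 8–14), then the other agent (days 15–21). Fasted overnight, no food 4 h postdose. Plasma was sampled days −1, 7, 14, 21 predose to 24 h. Parent and metabolite were measured by LC-MS/MS (methanol precipitation, isotope internal standards). Noncompartmental Tmax, Cmax, AUC0‐24; geometric LS mean ratio combo/alone.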

[2] = Urine pharmacokinetics; conditions: for Ae0‐24: urine; for Ae0‐24 / CLR0‐24: geometric LS mean (95% CI)
[3] = system: serum uric acid; assay: Serum uric acid pharmacodynamics in adult male subjects with gout; conditions: verinurad 10 mg, allopurinol 300 mg, once daily for 7 days, alone or combined
How it was run: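 Adult males with gout received a once-daily oral xanthine oxidase inhibitor 300 mg, a urate reabsorption inhibitor 10 mg, or both for 7 days each in a randomized crossover sequence. Fasted overnight before sampling. Serum was drawn days 7, 14, 21 predose to 24 h postdose, with extra predose points day 1, and uric acid measured by a central lab. Read-out is maximum % change from time-matched day −1 baseline.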

[4] = system: urine uric acid; assay: Urine uric acid pharmacodynamics; conditions: for CLUR, Mean (SD) / FEUA, Mean (SD) / AeUR, Change From Baseline (%) / CLUR, Change From Baseline (%) / FEUA, Change From Baseline (%) / AeUR, Mean (SD) / AeUR, %Change From Baseline / CLUR, %Change From Baseline / FEUA, %Change From Baseline: ALLO 300 mg or both; for AeUR, Change From Baseline (%) / CLUR, Change From Baseline (%) / FEUA, Change From Baseline (%) / AeUR, %Change From Baseline / CLUR, %Change From Baseline / FEUA, %Change From Baseline: mean (SD)
How it was run: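 Total-catch urine was collected days 1, 7, 8, 14, 21 in intervals from 0–1 to 22–24 h postdose. Water: 240 mL on waking and at 22 h, 160 mL frequently postdose. Uric acid and creatinine were assayed centrally. AeUR = concentration × volume; CLUR = AeUR/plasma urate AUC same interval; fractional excretion = (CLUR/CrCl) × 100; rate = AeUR/interval hours. % change uses time-matched day −1 baseline.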

[5] = VERU 10 mg + ALLO 300 mg compared with allopurinol alone
[6] = VERU 10 mg + ALLO 300 mg compared with allopurinol alone, plasma
[7] = treatment ALLO 300 mg once daily
[8] = treatment VERU 10 mg + ALLO 300 mg once daily
[9] = 0‐ to 12‐hour interval, VERU 10 mg
[10] = 0‐ to 12‐hour interval, multiple daily doses VERU 10 mg
[11] = 0‐ to 24‐hour interval, VERU 10 mg
[12] = 12‐ to 24‐hour interval, VERU 10 mg
[13] = VERU 10 mg + ALLO 300 mg compared with allopurinol alone, plasma, listed as oxypurinol
[14] = treatment VERU 10 mg once daily

| Ae0‐24 [2, 7] | Ae0‐24 [2, 8] | SMILES | maximum decrease in serum urate [3] | CLUR, Mean (SD) [4, 9] | FEUA, Mean (SD) [4, 9] | AeUR, Change From Baseline (%) [4, 9] | CLUR, Change From Baseline (%) [4, 9] | FEUA, Change From Baseline (%) [4, 9] | AeUR, Mean (SD) [4, 10] | AeUR, Mean (SD) [4, 11] | CLUR, Mean (SD) [4, 11] | FEUA, Mean (SD) [4, 11] | AeUR, %Change From Baseline [4, 11] | CLUR, %Change From Baseline [4, 11] | FEUA, %Change From Baseline [4, 11] | CLUR, Mean (SD) [4, 12] | FEUA, Mean (SD) [4, 12] | AeUR, Change From Baseline (%) [4, 12] | CLUR, Change From Baseline (%) [4, 12] | FEUA, Change From Baseline (%) [4, 12] | other results |
| --- | --- | --- | --- | --- | --- | --- | --- | --- | --- | --- | --- | --- | --- | --- | --- | --- | --- | --- | --- | --- | --- |
| 25.4 (22.1‐29.2) mg | 22.7 (19.2‐26.9) mg | Oc1ncnc2[nH]ncc12 [Allopurinol, allopurinol] | 43% | 6.50 (1.18) mL/min | 4.06 (0.47) % | −46.8 (7.3) % | −6.0 (12.0) % | −9.7 (9.2) % | 231 (45) mg | 363 (73) mg | 5.00 (1.13) mL/min | 3.69 (0.59) % | −47.4 (7.6) % | −8.50 (14.8) % | −12.0 (12.2) % | 3.62 (1.30) mL/min | 3.19 (0.62) % | −45.4 (14.5) % | −9.4 (23.2) % | −7.6 (14.6) % | AUC on coadministration of verinurad, result in words [1, 5]: unaffected; also recorded: unaltered; increase in Cmax on coadministration of verinurad [1, 6]: 33%; Cmax ([1]; treatment ALLO 300 mg once daily, plasma, geometric LS mean (95% CI)): 1.13 (0.89‐1.43) μg/mL; decrease in 24 hr fractional excretion of urate compared with baseline ([4]; 0-24 h, allopurinol 300 mg): 12.0%; decrease in CLUR compared with baseline ([4]; 0-24 h, allopurinol 300 mg): 8.5%; decrease in 24‐hour AeUR compared with baseline ([4]; 0-24 h, allopurinol 300 mg alone or with verinurad 10 mg): 47.4%; decrease in rate of uric acid excretion ([4]; 2‐3 hour urine collection interval postdose, allopurinol 300 mg): 46%; maximum rate of uric acid excreted in urine compared with the maximum observed baseline rate ([4]; highest mean rate, 2‐3 hour urine collection interval postdose (combination 2‐3 and 3‐4 hour), verinurad 10 mg, allopurinol 300 mg): −46% |
| – | – | COc1cc2c(c(OC)c1OC)-c1ccc(OC)c(=O)cc1[C@@H](NC(C)=O)CC2 [Colchicine, colchicine, reference compound] | – | – | – | – | – | – | – | – | – | – | – | – | – | – | – | – | – | – | plasma exposure on coadministration, result in words [1]: unaltered |
| 231 (216‐248) mg | 275 (262‐290) mg | O=c1[nH]c(=O)c2c[nH]nc2[nH]1 [Oxypurinol, oxypurinol] | – | – | – | – | – | – | – | – | – | – | – | – | – | – | – | – | – | – | decrease in AUC on coadministration of verinurad [1, 6]: 38%; decrease in Cmax on coadministration of verinurad [1, 6]: 32%; decrease in AUC on coadministration of verinurad [1, 13]: approximately 38%; decrease in Cmax on coadministration of verinurad [1, 13]: approximately 32%; Cmax ([1]; male, human, plasma, oral, 300 mg): 12800 ng/mL; increase in renal clearance on coadministration of verinurad [2, 5]: 93%; increase in urinary excretion on coadministration of verinurad [2, 5]: 19% |
| – | 67.2 (51.7‐87.4) μg | CC(C)(Sc1ccncc1-c1ccc(C#N)c2ccccc12)C(=O)O [Verinurad] | 51% | 16.3 (4.57) mL/min | 11.6 (3.77) % | 21.4 (23.3) % | 153 (77.0) % | 160 (96.6) % | 490 (71) mg | 739 (84) mg | 11.5 (2.74) mL/min | 9.19 (3.28) % | 9.9 (21.5) % | 122 (105) % | 77.4 (36.0) % | 6.74 (0.96) mL/min | 5.88 (1.78) % | 4.2 (48.0) % | 95.5 (148) % | 49.9 (21.9) % | plasma exposure on coadministration, result in words [1]: unaffected; CLR0‐24 [2, 8]: 9.75 (7.73‐12.3) mL/min; CLR0‐24 [2, 14]: 9.28 (7.43‐11.6) mL/min; Ae0‐24 [2, 14]: 66.8 (51.8‐86.1) μg; AeUR, Mean (SD) [4, 12]: 250 (52) mg |
